Data on 15 compounds can be found in ChEMBL document CHEMBL3758084, “Pyrazole antagonists of the CB1 receptor with reduced brain penetration” (Bioorg Med Chem, 2016).

In series [1] the target is T1, Cannabinoid receptor 1 (Homo sapiens, UniProt P21554). The note with it: CHO-K1.
The target in series [2] is T1, Cannabinoid receptor 1. Nature of the series: Displacement of [3H]CP55940 from human CB1 receptor expressed in CHO cell membranes. The series is classed as cell-based.
Another series has as its target Cannabinoid receptor 2 (Homo sapiens, UniProt P34972). The series is described as follows: Displacement of [3H]CP55940 from human CB2 receptor expressed in CHO cell membranes.
For the next series, the species on record is Homo sapiens. The series is described as follows: Selectivity ratio of Ki for human CB2 receptor to Ki for human CB1 receptor. The essentials:
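Ki values from displacement of [³H]CP55940 in membranes of CHO cells overexpressing human CB1 or human CB2; ratio taken as Ki(CB2)/Ki(CB1). Binding was run only on compounds with apparent Ke <50 nM in the CB1 calcium assay.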

Series [3] concerns the target T1, Cannabinoid receptor 1. The series is described as follows: Inverse agonist activity at human CB1 receptor expressed in CHO cells assessed as increase in intracellular calcium mobilization after 90 secs by Calcein-4 AM-staining based FLIPR assay. The series is classed as functional, cell-based.
The test system of another series is MDCK. The series is described as follows: Permeability across apical to basolateral side of MDCK cell BBB penetration model expressing human mdr1 at 10 uM incubated for 1 hr by mass spectrometric analysis. The note with it: dog. The series is classed as ADME, cell-based, Canis lupus familiaris. The method in brief:
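MDCK cells transfected with human MDR1 grown 4 days to confluence on Transwell-type filters in DMEM/F12 with 10% FBS and antibiotics. Compound added apically at 10 µM in HBSS with 25 mM glucose, HEPES pH 7.4; 1 h at 37 °C; apical and basal samples quantified by LC–MS/MS (MRM); percent apical-to-basal transport.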

Another series relates to Liver. The series is described as follows: Stability of compound in human liver S9 fractions assessed as compound remaining at 10 uM incubated for 60 mins by mass spectrometric analysis. It counts as ADME, subcellular, Liver S9 fraction. As to conditions: s9, 1 h. The essentials:
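Mixed-gender pooled human hepatic S9 at 1 mg/mL; compound at 10 µM final in 50 mM potassium phosphate pH 7.4, 3 mM MgCl2 with NADPH regenerating system (1 mM NADP, 5 mM glucose-6-phosphate, 1 unit/mL G6PDH); triplicates, 60 min; quenched with 3 volumes acetonitrile; LC–MS quantified against matrix standard curves; percent parent remaining.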

Series [4] in a line: Permeability of compound across apical to basal compartment in PBS at pH 7.4 at 10 uM after 4 hrs by PAMPA. The note with it: pH 7.4, 4 h. The series is classed as ADME. The method in brief:
(§1)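 PAMPA kit per manufacturer; compound at 10 µM final added to the apical compartment in PBS at pH 5.5 or 7.4; incubated 4 h at room temperature; both compartments sampled and measured by LC–MS; percent apical-to-basal transport, mean of 3.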

Series [5] in a line: Permeability of compound across apical to basal compartment in PBS at pH 5.5 at 10 uM after 4 hrs by PAMPA. The series is classed as ADME. As to conditions: pH 5.5, 4 h. The method in brief:
as §1

Series [6] can be described thus: Drug uptake in Sprague-Dawley rat brain at 10 mg/kg, po after 4 hrs by LC-MS/MS analysis. It counts as ADME, organism-based. The note with it: read-out: Drug uptake. The method in brief: (§2)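 Male Sprague Dawley rats (10 weeks on arrival, acclimated; 12 weeks at dosing, n=3) given a single oral gavage bolus of 10 mg/kg in 90% corn oil/10% DMSO. Sacrificed 4 h post-dose; brain and plasma collected; parent compound quantified by LC–MS/MS; mean and SD reported.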

Series [7] is described as follows: Plasma concentration in Sprague-Dawley rat at 10 mg/kg, po after 4 hrs by LC-MS/MS analysis. The series is classed as ADME, organism-based. The essentials: as §2
Series [8] is described as follows: Ratio of drug level in Sprague-Dawley rat brain to plasma at 10 mg/kg, po after 4 hrs by LC-MS/MS analysis. It counts as ADME, organism-based. The essentials:
as §2

The nature of series [9]: Ratio of drug level in Sprague-Dawley rat brain to plasma at 10 mg/kg, ip. It counts as ADME, organism-based. As to conditions: read-out: BPR.

T1 sequence (P21554 whole entry): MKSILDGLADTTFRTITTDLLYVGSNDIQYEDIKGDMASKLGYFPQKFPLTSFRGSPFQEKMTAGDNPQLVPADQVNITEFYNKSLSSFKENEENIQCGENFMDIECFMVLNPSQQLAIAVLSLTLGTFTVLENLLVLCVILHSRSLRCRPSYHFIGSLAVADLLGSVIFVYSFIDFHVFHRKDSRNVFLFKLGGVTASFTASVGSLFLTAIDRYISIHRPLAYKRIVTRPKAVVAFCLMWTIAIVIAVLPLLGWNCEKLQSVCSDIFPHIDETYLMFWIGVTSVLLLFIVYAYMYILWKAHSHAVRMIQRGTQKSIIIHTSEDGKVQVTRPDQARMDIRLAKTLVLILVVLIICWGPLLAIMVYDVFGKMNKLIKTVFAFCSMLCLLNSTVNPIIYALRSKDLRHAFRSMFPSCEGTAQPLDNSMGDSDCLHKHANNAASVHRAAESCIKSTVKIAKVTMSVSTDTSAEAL
Chain of Cannabinoid receptor 2 (P34972 whole entry): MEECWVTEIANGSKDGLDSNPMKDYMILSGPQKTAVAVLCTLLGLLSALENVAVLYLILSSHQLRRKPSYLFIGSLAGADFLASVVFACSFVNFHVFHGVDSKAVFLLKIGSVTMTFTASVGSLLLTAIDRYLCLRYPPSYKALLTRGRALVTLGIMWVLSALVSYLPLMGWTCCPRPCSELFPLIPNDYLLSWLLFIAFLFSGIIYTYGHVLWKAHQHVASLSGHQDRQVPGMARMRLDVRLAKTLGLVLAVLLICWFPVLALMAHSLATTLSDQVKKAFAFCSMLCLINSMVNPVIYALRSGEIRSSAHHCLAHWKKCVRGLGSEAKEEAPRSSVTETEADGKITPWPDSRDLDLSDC

In turn, `CCCCOC(=O)N1CCC(NC(=O)c2nn(-c3ccc(Cl)cc3Cl)c(-c3ccc(Cl)cc3)c2C)CC1` came in with a Ke at Cannabinoid receptor 1 [1] of 88 nM.

As to `CCCOC(=O)N1CCC(NC(=O)c2nn(-c3ccc(Cl)cc3Cl)c(-c3ccc(Cl)cc3)c2C)CC1`, the Ki on Cannabinoid receptor 1 [2] was determined as 8.82 nM; at Cannabinoid receptor 2, 1540 nM. Further, the Ratio Ki in the series filed under Homo sapiens is 175. For the same compound, the EC50 at Cannabinoid receptor 1 [3] is 20 nM. For the same compound, the permeability in the series with MDCK was less than 1%; in [4], 1.9%; in series [5] it was 1.4%. Besides, the Stability with Liver was determined as 66%. Besides, the concentration at 4 h in series [6] was 69 ng/g; in series [7], 455 ng/mL. Moreover, the BPR in series [8] is on record as 15%.

With `Cc1c(C(=O)NC2CCN(S(=O)(=O)c3ccccc3)CC2)nn(-c2ccc(Cl)cc2Cl)c1-c1ccc(Cl)cc1`, the Ki on Cannabinoid receptor 1 [2] was 43 nM; at Cannabinoid receptor 2 it was greater than 20000 nM. The permeability in the series on MDCK was less than 1%; in series [4], 0.1%; in [5], 0.03%. The Stability in the series with Liver is on record as greater than 90%.

In the case of `Cc1c(C(=O)NC2CCN(C(=O)C3CCCC3)CC2)nn(-c2ccc(Cl)cc2Cl)c1-c1ccc(Cl)cc1`, the values for the Ki on Cannabinoid receptor 1 [2] and at Cannabinoid receptor 2 were 9.2 nM and 2500 nM, respectively. Also, the Ratio Ki in the series filed under Homo sapiens worked out at 271. Also, the permeability in the series with MDCK is less than 1%; in series [4], 0.2%; in series [5], 0.2%. In addition, the Stability with Liver was found to be 62%.

Take `CCS(=O)(=O)N1CCC(NC(=O)c2nn(-c3ccc(Cl)cc3Cl)c(-c3ccc(Cl)cc3)c2C)CC1`: the Ki stood at 44.4 nM at Cannabinoid receptor 1 [2] and 4410 nM at Cannabinoid receptor 2. For the same compound, in the series listed under Homo sapiens, the Ratio Ki came out at 99. In addition, the permeability is recorded as less than 1% in the series on MDCK, 0.05% in series [4] and 0.1% in [5]. Further, in the series on Liver, the Stability was found to be 68%.

For `CCCCC(=O)N1CCC(NC(=O)c2nn(-c3ccc(Cl)cc3Cl)c(-c3ccc(Cl)cc3)c2C)CC1`, the Ki on Cannabinoid receptor 1 [2] came out at 14.5 nM; on Cannabinoid receptor 2, 1780 nM. In the series filed under Homo sapiens, the Ratio Ki was 123. Also, the permeability in the series with MDCK was less than 1%; in series [4], 1.8%; in series [5] it was 1.1%. Further, in the series with Liver, the Stability is given as 72%.

With `Cc1c(C(=O)NC2CCN(S(=O)(=O)CCC(F)(F)F)CC2)nn(-c2ccc(Cl)cc2Cl)c1-c1ccc(Cl)cc1`, the inhibitory constant (Ki) on Cannabinoid receptor 1 [2] was 9.6 nM; at Cannabinoid receptor 2, 4720 nM. Moreover, the Ratio Ki in the series listed under Homo sapiens stood at 492. Besides, the figures for the permeability (in the series with MDCK; in [4]; in [5]) were less than 1%, 0.1% and 0.1%, respectively. Moreover, the Stability in the series on Liver was greater than 90%.

In the series with MDCK, `Cn1c(=O)c2c(ncn2C)n(C)c1=O` [CAFFEINE] gave a permeability of 80%.

Turning to `Cc1c(C(=O)NC2CCN(C(=O)C(F)(F)F)CC2)nn(-c2ccc(Cl)cc2Cl)c1-c1ccc(Cl)cc1`, the Ki at Cannabinoid receptor 1 [2] came to 1.9 nM; on Cannabinoid receptor 2 it was 1040 nM. In the series filed under Homo sapiens, the Ratio Ki came out at 548. Also, the permeability with MDCK is given as less than 1%; in series [4] it was 0.2%; in [5] it was 0.4%. Further, the Stability in the series with Liver came to 74%.

With `Cc1c(C(=O)NC2CCN(C(=O)OC(C)C)CC2)nn(-c2ccc(Cl)cc2Cl)c1-c1ccc(Cl)cc1`, the inhibition constant (Ki) at Cannabinoid receptor 1 [2] was 6.4 nM; on Cannabinoid receptor 2, 1930 nM. Besides, the Ratio Ki in the series listed under Homo sapiens was found to be 301. In addition, the permeability in the series on MDCK is reported as less than 1%; in series [4], 0.1%; in [5], 0%. In the series with Liver, the Stability was 82%.

Take `Cc1c(C(=O)NC2CCN(C(=O)CC(C)C)CC2)nn(-c2ccc(Cl)cc2Cl)c1-c1ccc(Cl)cc1`: the Ki at Cannabinoid receptor 1 [2] was found to be 28.9 nM; at Cannabinoid receptor 2, 1810 nM. Also, the Ratio Ki in the series listed under Homo sapiens was found to be 63. Moreover, the permeability with MDCK was 1%; in [4] it was 3.6%; in series [5], 3.3%. In the series with Liver, the Stability came to 72%.

For the compound `Cc1c(C(=O)NC2CCN(C(=O)OC(C)(C)C)CC2)nn(-c2ccc(Cl)cc2Cl)c1-c1ccc(Cl)cc1`, the Kp in [9] is less than 0.04.

As to `Cc1c(C(=O)NC2CCN(C(=O)c3ccccc3)CC2)nn(-c2ccc(Cl)cc2Cl)c1-c1ccc(Cl)cc1`, the values for the Ki on Cannabinoid receptor 1 [2] and on Cannabinoid receptor 2 were 7.5 nM and 1730 nM, respectively. For the same compound, the Ratio Ki in the series filed under Homo sapiens worked out at 230. The permeability with MDCK is less than 1%; in [4], 0.2%; in series [5] it was 0.3%. Moreover, the Stability with Liver is reported as greater than 90%.

Consider `Cc1c(C(=O)NC2CCN(S(=O)(=O)CC(C)C)CC2)nn(-c2ccc(Cl)cc2Cl)c1-c1ccc(Cl)cc1`, for which the results for the Ki at Cannabinoid receptor 1 [2] and on Cannabinoid receptor 2 were 43.5 nM and 6210 nM, respectively. Further, the Ratio Ki in the series listed under Homo sapiens stood at 143. The permeability in the series on MDCK is recorded as less than 1%; in series [4], 0.2%; in series [5] it was 0.1%. The Stability in the series on Liver was greater than 90%.

For the compound `Cc1c(C(=O)N2CCC(NC(=O)NC(C)(C)C)(c3ccccc3)CC2)nn(-c2ccc(Cl)cc2Cl)c1-c1ccc(Cl)cc1`, the Kp in series [9] was less than 0.04.
